An excerpt weighted towards active compounds, which were near 4.1% of everything screened.
MrgX1 antagonist = blocks BAM8-22 activation of human MrgX1 receptor; B-score at 10 µM; MRGX1-HEK293 calcium flux, Fluo-4, BAM8-22 antagonism; active compounds read low; 310,000 compounds, 1.3% hits; AID 588676; Q96LB2;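 active = calcium-response B-score plate-corrected more than 3 library SD below zero, starting fluorescence within 5 deviations, no agonist response on first addition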;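 note: peak minus trough fluorescence over baseline after final BAM8-22 challenge near maximal dose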
Target sequence (Q96LB2 whole entry, looked up): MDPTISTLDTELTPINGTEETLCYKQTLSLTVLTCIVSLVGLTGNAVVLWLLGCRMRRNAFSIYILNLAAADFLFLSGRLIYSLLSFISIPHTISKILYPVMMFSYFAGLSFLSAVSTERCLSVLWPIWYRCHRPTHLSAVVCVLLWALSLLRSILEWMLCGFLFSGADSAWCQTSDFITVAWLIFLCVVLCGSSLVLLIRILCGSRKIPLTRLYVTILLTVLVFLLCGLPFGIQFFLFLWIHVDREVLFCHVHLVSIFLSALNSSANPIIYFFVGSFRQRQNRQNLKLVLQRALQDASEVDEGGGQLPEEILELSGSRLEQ
Kir21 block = inhibitors of mouse Kir2.1 inward-rectifier potassium channel; 310,000 compounds, 0.85% hits; HEK293-Kir2.1, FluxOR thallium flux fluorescence; active compounds read low; B-score at 10 µM;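 active = fluorescence ratio B-score at or below minus 3 SD of library scores, with starting-brightness B-score within 2 SD, cut at about -4.2 in these data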;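 note: channel flux triggered by added potassium and thallium sulfate stimulus; B-score of peak minus minimum fluorescence over baseline after thallium stimulus; more negative B-score means stronger Kir2.1 block with less thallium influx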
Target sequence (P35561 whole entry, looked up): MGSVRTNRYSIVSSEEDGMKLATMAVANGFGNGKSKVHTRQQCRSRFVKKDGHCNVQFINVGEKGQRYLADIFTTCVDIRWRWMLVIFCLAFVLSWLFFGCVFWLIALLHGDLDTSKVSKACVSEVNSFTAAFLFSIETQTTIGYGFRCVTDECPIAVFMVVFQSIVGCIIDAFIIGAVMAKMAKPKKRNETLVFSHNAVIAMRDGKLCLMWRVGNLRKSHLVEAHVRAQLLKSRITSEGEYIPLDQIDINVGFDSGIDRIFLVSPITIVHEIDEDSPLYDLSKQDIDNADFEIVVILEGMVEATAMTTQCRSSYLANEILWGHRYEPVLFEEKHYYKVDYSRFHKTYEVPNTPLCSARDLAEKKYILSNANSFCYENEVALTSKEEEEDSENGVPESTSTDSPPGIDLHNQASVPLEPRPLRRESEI
RGS4 act = potentiators or activators of RGS4 | B-score at 10 µM | 310,000 compounds, 0.92% hits | AID 463111 | HEK293 M3R/inducible RGS4, carbachol calcium flux Fluo4; active compounds read low;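 active = B-score of the integrated calcium signal more than 4 SD below the library mean, with starting fluorescence not abnormally high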;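 note: negative B-score means reduced calcium response which marks RGS4 activation or potentiation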
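Detection: kinetic calcium fluorescence imaging with Fluo4-AM dye, 2 µM / Material: HEK293 cells with stable M3R and inducible RGS4 / Schedule: recording 10 s baseline at 1 Hz, 100 s post-agonist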
MrgX1 PAM = human MrgX1 positive allosteric modulation, primary screen; 310,000 compounds, 0.63% hits; MrgX1-HEK293, Fluo-4 calcium flux, FDSS; active compounds read high; Q96LB2; B-score at 10 µM;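 active = plate-corrected calcium response at least 3 library SD above typical, normal starting fluorescence, not activating the receptor alone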;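 note: compound read alongside a low EC10 to EC30 dose of BAM8-22 agonist; peak minus trough fluorescence over baseline measured at the second addition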
RGS4 inh = human RGS4 inhibition; P49798; HEK293 M3R/RGS4 inducible, Fluo-4 calcium flux; active compounds read high; triggered by carbachol at its EC20; B-score at 10 µM; 310,000 compounds, 0.45% hits; AID 463165;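 active = B-score, a plate-corrected calcium signal, over three deviations above library mean, with baseline fluorescence within five deviations of library mean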;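 note: RGS4 expression induced by doxycycline in cells with stable M3 receptor; B-score is computed from the integrated fluorescence ratio over baseline after carbachol; higher B-score means a larger calcium signal and so more RGS4 inhibition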
MrgX1 ag = human MrgX1 receptor agonism, primary screen; Q96LB2; MrgX1-HEK293 cells, Fluo-4 calcium fluorescence, agonist mode; active compounds read high; B-score at 10 µM; 310,000 compounds, 0.44% hits; AID 588627;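 active = calcium response B-score plate-corrected fluorescence ratio at least 3 library SD, with starting fluorescence B-score inside 5 SD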
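Assay system: MrgX1-expressing HEK293 cells / Amount: fifteen thousand cells per well / Doses: test compound in the initial addition of three / Timing: cells plated overnight, dye loaded 0.5 h 37 °C, 0.5 h room temperature / Technique: kinetic calcium dye fluorescence, Fluo-4 NW / Control set: positive and negative controls per plate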
MrgX1 allo conf = human MrgX1 positive allosteric modulation, re-confirmation; activation (ratio percentage), % at 10 µM; 1,200 compounds, 13% hits; shares compounds with MrgX1 PAM; MrgX1-HEK293, Fluo-4 calcium fluorescence, FDSS;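 active = ratio at least 3 SD above the weak peptide control, stable starting fluorescence, no direct agonism earlier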;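 note: compound followed by low BAM8-22 agonist challenge near EC20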
HEK293 Ca flux = counter-screen for MrgX1 antagonists: effect in parental HEK293 cells | fluorescence ratio F(max-min)/F0 at 10 µM | shares compounds with MrgX1 antagonist | Fluo-4 calcium fluorescence, FDSS | AID 624111 | 4,000 compounds, 2% hits;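 active = duplicate-averaged calcium fluorescence ratio at least three times the standard deviation of buffer wells, a nonspecific response in parental cells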
HEK293 Ca counter = counter-screen for MrgX1 allosteric activators: effect in parental HEK293 cells | shares compounds with MrgX1 antagonist | parental HEK293 calcium flux, Fluo-4 fluorescence ratio; active compounds read high | fluorescence ratio F(max-min)/F0 at 10 µM | AID 624114 | 4,000 compounds, 0.4% hits;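 active = calcium fluorescence ratio, averaged over duplicates, at least 3 SD of the buffer-well ratio, meaning a nonspecific response in receptor-free cells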;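 note: untransfected parental HEK293 lacking MrgX1 used as counterscreen for MrgX1 allosteric activators; fluorescence change taken during the second addition on a kinetic imager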
HEK293 Ca cntr2 = counter-screen for MrgX1 activators: effect in parental HEK293 cells; shares compounds with MrgX1 antagonist; Fluo-4 calcium fluorescence (FDSS); active compounds read high; fluorescence ratio F(max-min)/F0 at 10 µM; 4,000 compounds, 8.7% hits; AID 624115;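 active = calcium fluorescence ratio at least three times the spread of buffer wells, meaning a non-specific response in parental cells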
* = called active by the depositor.

What do the screens show for `O=C1CC(c2ccccc2)CC(=O)C1CS(=O)(=O)c1ccccc1` (centres undefined)?
MrgX1 antagonist: inactive; Kir21 block: 1.7; RGS4 act: inactive; MrgX1 PAM: inactive; RGS4 inh: inactive; MrgX1 ag: inactive

What do the screens show for `COC(C[C@@H]1O[C@@H]1[C@H](O)[C@@H](C)OCc1ccccc1)OC`?
MrgX1 antagonist: inactive; Kir21 block: -0.03; RGS4 act: inactive; MrgX1 PAM: inactive; RGS4 inh: inactive; MrgX1 ag: inactive

What do the screens show for `CN(Cc1ccccc1)C(NC(=O)c1ccco1)C(Cl)(Cl)Cl` (centres undefined)?
MrgX1 antagonist: inactive; Kir21 block: 2.3; RGS4 act: inactive; MrgX1 PAM: 6.6*; RGS4 inh: inactive; MrgX1 ag: inactive; MrgX1 allo conf: inactive; HEK293 Ca flux: inactive; HEK293 Ca counter: inactive; HEK293 Ca cntr2: inactive

Results for Cc1ccc(NC(=S)NCC2CCN(C(C)c3ccccc3)C2)cc1 (centres undefined) ?
MrgX1 antagonist: inactive; Kir21 block: -0.39; RGS4 act: inactive; MrgX1 PAM: 22*; RGS4 inh: inactive; MrgX1 ag: inactive; MrgX1 allo conf: inactive; HEK293 Ca flux: inactive; HEK293 Ca counter: inactive; HEK293 Ca cntr2: inactive

What do the screens show for `Cc1ccc(-c2cc(C)nc3ncnn23)cc1`?
MrgX1 antagonist: inactive; Kir21 block: 0.38; RGS4 act: inactive; MrgX1 PAM: 8.9*; RGS4 inh: inactive; MrgX1 ag: inactive; MrgX1 allo conf: inactive; HEK293 Ca flux: inactive; HEK293 Ca counter: inactive; HEK293 Ca cntr2: inactive

How did CCOc1ccc(N=Cc2ccc3ccccc3c2)cc1 do in these assays?
MrgX1 antagonist: inactive; Kir21 block: -1.1; RGS4 act: inactive; MrgX1 PAM: inactive; RGS4 inh: inactive; MrgX1 ag: inactive

What do the screens show for `Cc1ccc(-c2nn(-c3ccccc3)cc2CO)cc1`?
MrgX1 antagonist: inactive; Kir21 block: -0.54; RGS4 act: inactive; MrgX1 PAM: 38*; RGS4 inh: inactive; MrgX1 ag: inactive; MrgX1 allo conf: 6.8%*; HEK293 Ca flux: inactive; HEK293 Ca counter: inactive; HEK293 Ca cntr2: inactive

What do the screens show for `NC(=O)C1CCN(C(=O)CCC(=O)c2ccc(Br)cc2)CC1`?
MrgX1 antagonist: inactive; Kir21 block: -3.1; RGS4 act: inactive; MrgX1 PAM: 8.7*; RGS4 inh: inactive; MrgX1 ag: inactive; MrgX1 allo conf: inactive; HEK293 Ca flux: inactive; HEK293 Ca counter: inactive; HEK293 Ca cntr2: inactive

What do the screens show for `CC(C)c1ccc(-c2csc3ncnc(N4CCN(C)CC4)c23)cc1`?
MrgX1 antagonist: inactive; Kir21 block: -1.1; RGS4 act: inactive; MrgX1 PAM: 7.3*; RGS4 inh: inactive; MrgX1 ag: inactive; MrgX1 allo conf: inactive; HEK293 Ca flux: inactive; HEK293 Ca counter: inactive; HEK293 Ca cntr2: inactive

What do the screens show for `Cc1c2ccccc2nc2ccccc12`?
MrgX1 antagonist: inactive; Kir21 block: 0.04; RGS4 act: inactive; MrgX1 PAM: inactive; RGS4 inh: inactive; MrgX1 ag: inactive

What do the screens show for `CCOC(=O)c1c(-c2ccccc2)csc1NC(=O)/C(C#N)=C/c1ccc(O)c(OC)c1`?
MrgX1 antagonist: inactive; Kir21 block: -3; RGS4 act: inactive; MrgX1 PAM: 117*; RGS4 inh: inactive; MrgX1 ag: inactive; MrgX1 allo conf: inactive; HEK293 Ca flux: 0.049*; HEK293 Ca counter: inactive; HEK293 Ca cntr2: 85*

How did Cc1cc(NC(=O)CC2CCCC2)ccc1Br do in these assays?
MrgX1 antagonist: inactive; Kir21 block: -0.1; RGS4 act: inactive; MrgX1 PAM: inactive; RGS4 inh: inactive; MrgX1 ag: inactive

Results for CCc1cc2c(N3CCCCC3)ncnc2s1 ?
MrgX1 antagonist: inactive; Kir21 block: -0.39; RGS4 act: inactive; MrgX1 PAM: 11*; RGS4 inh: inactive; MrgX1 ag: inactive; MrgX1 allo conf: inactive; HEK293 Ca flux: inactive; HEK293 Ca counter: inactive; HEK293 Ca cntr2: inactive

Results for Cc1cc(C)cc(-n2cccc2/C=C2/C(=N)N3C(=NC2=O)SN=C3S(C)(=O)=O)c1 ?
MrgX1 antagonist: inactive; Kir21 block: 0.23; RGS4 act: inactive; MrgX1 PAM: inactive; RGS4 inh: inactive; MrgX1 ag: inactive

How did CC1=CC(C)(C)Nc2ccc(OS(=O)(=O)c3ccc(C)cc3)cc21 do in these assays?
MrgX1 antagonist: inactive; Kir21 block: -0.81; RGS4 act: inactive; MrgX1 PAM: inactive; RGS4 inh: inactive; MrgX1 ag: inactive

Results for CC(C)(C)C(=O)c1cnc(Nc2ccccc2Cl)s1 ?
MrgX1 antagonist: inactive; Kir21 block: -1; RGS4 act: inactive; MrgX1 PAM: 7.1*; RGS4 inh: inactive; MrgX1 ag: inactive; MrgX1 allo conf: inactive; HEK293 Ca flux: inactive; HEK293 Ca counter: inactive; HEK293 Ca cntr2: inactive

How did O=C(CCl)N(CCc1ccccc1)CCc1ccccc1 do in these assays?
MrgX1 antagonist: inactive; Kir21 block: -3.9; RGS4 act: inactive; MrgX1 PAM: 7.7*; RGS4 inh: inactive; MrgX1 ag: inactive; MrgX1 allo conf: inactive; HEK293 Ca flux: inactive; HEK293 Ca counter: inactive; HEK293 Ca cntr2: inactive

Results for COc1ccc(N2CCOCC2)c(NC(=O)COc2cccc(C)c2C)c1 ?
MrgX1 antagonist: inactive; Kir21 block: -0.87; RGS4 act: inactive; MrgX1 PAM: 12*; RGS4 inh: inactive; MrgX1 ag: inactive; MrgX1 allo conf: inactive; HEK293 Ca flux: inactive; HEK293 Ca counter: inactive; HEK293 Ca cntr2: inactive

What do the screens show for `OCCN1CCN(CC(O)COc2ccc(Cl)cc2)CC1` (centres undefined)?
MrgX1 antagonist: inactive; Kir21 block: 0.18; RGS4 act: inactive; MrgX1 PAM: inactive; RGS4 inh: inactive; MrgX1 ag: inactive
